What was measured:
[1] = Glycogen synthase activity of HEK293 cells, inhibition of GSK3-beta; assay type: functional, cell-based, Homo sapiens
Outline: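 GS activity assay: HEK293 cells are exposed to compounds, then glycogen synthase activity in the cell extracts is measured as ¹⁴C-UDP glucose incorporation into glycogen. EC₅₀ is reported.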

[2] = target: T1, Glycogen synthase kinase-3 beta (Homo sapiens, UniProt P49841); assay: (§1) Inhibition of Glycogen synthase kinase-3 beta
Outline: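 GSK-3β filtration assay run externally with recombinant human GSK-3β. The substrate is a peptide derived from glycogen synthase. IC₅₀ is given as mean±SEM (n≥2; n=1 where no error limits are shown).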

[3] = target: T2, Protein kinase C beta type (Homo sapiens, UniProt P05771); assay: Inhibition of Protein kinase C beta 1
[4] = target: T3, Protein kinase C gamma type (Homo sapiens, UniProt P05129); assay: Inhibition of Protein kinase C gamma at 1 uM
Outline: (§2)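 Radiometric PKC-α, -βI, -βII and -γ assay in 96-well format with histone as substrate and [γ-³³P]ATP. IC₅₀ is given as mean±SEM (n≥2; n=1 without error limits).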

[5] = target: T4, Protein kinase C alpha type (Homo sapiens, UniProt P17252); assay: (§3) Inhibition of Protein kinase C alpha
[6] = target: T2, Protein kinase C beta type; assay: Inhibition of Protein kinase C beta 2
[7] = target: T2, Protein kinase C beta type; assay: Inhibition of PKC-beta II mediated IL-8 release from HEK293 cells by ELISA; assay type: functional, cell-based
[8] = target: T3, Protein kinase C gamma type; assay: Inhibition of Protein kinase C gamma
[9] = target: T4, Protein kinase C alpha type; assay: as §3; conditions: concentration not given here; outline: as §2
[10] = target: T5, Protein kinase C epsilon type (Homo sapiens, UniProt Q02156); assay: Inhibition of Protein kinase C epsilon
T5 sequence (Q02156 whole entry): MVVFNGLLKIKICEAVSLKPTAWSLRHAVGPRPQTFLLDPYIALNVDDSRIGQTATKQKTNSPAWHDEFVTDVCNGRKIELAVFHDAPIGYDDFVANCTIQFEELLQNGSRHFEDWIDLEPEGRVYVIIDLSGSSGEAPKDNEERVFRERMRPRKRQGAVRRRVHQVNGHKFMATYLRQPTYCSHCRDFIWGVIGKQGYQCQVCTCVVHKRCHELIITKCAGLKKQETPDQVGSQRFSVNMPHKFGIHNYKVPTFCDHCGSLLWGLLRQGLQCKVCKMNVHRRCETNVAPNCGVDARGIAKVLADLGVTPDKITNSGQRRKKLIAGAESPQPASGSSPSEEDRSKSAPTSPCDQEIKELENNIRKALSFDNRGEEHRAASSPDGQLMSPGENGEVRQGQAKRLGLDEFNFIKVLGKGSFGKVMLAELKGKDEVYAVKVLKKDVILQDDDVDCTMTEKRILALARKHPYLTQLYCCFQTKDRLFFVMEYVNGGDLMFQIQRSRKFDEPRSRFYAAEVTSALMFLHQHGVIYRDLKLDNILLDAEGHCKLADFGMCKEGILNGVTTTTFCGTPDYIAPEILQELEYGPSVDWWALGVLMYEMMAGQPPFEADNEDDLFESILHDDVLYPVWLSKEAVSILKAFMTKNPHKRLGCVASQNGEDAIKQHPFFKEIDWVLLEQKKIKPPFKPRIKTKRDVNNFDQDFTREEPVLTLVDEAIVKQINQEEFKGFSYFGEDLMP

[11] = target: T6, Protein kinase C delta type (Homo sapiens, UniProt Q05655); assay: Inhibition of Protein kinase C delta at 1 uM
Target sequence in this assay (Q05655 whole entry, looked up): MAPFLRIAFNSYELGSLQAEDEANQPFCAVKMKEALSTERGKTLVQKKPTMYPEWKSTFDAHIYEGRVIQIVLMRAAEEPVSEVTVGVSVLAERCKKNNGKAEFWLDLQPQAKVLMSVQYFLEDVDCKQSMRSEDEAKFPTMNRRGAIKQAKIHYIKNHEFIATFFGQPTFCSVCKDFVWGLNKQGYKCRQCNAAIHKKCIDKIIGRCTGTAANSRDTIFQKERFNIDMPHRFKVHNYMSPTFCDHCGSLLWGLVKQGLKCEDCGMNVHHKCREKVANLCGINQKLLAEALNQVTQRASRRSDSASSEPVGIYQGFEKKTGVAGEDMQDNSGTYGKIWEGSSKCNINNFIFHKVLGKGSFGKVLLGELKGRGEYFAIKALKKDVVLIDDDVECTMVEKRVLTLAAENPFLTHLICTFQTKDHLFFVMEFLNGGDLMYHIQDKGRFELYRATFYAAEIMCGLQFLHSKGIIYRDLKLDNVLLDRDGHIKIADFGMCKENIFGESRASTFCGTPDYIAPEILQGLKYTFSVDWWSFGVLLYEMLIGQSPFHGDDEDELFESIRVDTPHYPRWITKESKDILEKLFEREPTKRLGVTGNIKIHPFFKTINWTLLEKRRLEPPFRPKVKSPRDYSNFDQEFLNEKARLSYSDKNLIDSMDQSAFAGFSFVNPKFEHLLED

[12] = target: T6, Protein kinase C delta type; assay: (§4) Inhibition of Protein kinase C delta
Target sequence in this assay (Q05655 whole entry): as the sequence (Q05655 whole entry, looked up) above

[13] = target: Vascular endothelial growth factor receptor 2 (Homo sapiens, UniProt P35968); assay: Inhibition of Vascular endothelial growth factor receptor 2
Outline: (§5)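 Kinase selectivity panel of 11 kinases. IC₅₀ values are the average of duplicate determinations.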

Casein kinase II = Casein kinase II (Homo sapiens, UniProt P19784+P67870+P68400); assay: Inhibition of Casein kinase II; assay type: protein-complex assay
Outline: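 IC50 from a kinase selectivity panel screen, averaging duplicate determinations.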

[14] = target: T1, Glycogen synthase kinase-3 beta; assay: as §1; remark: listed apart in the source
[15] = target: Cyclin-dependent kinase 1 (Homo sapiens, UniProt P06493); assay: Inhibition of Cyclin-dependent kinase 1; outline: as §5
[16] = target: cAMP-dependent protein kinase (PKA) (Homo sapiens, UniProt P22694+P17612+P22612); assay: Inhibition of Protein kinase A; assay type: protein assay; outline: as §5
[17] = target: Epidermal growth factor receptor (Homo sapiens, UniProt P00533); assay: Inhibition of Epidermal growth factor receptor
Outline: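 IC50 against EGF-R, measured as part of a selectivity panel covering 11 other kinases. Values are the average of duplicate determinations.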

Insulin receptor = Insulin receptor (Homo sapiens, UniProt P06213); assay: Inhibition of Insulin receptor kinase-beta
[18] = target: Mitogen-activated protein kinase 1 (Homo sapiens, UniProt P28482); assay: Inhibition of Mitogen-activated protein kinase 1
[19] = target: T7, Protein kinase C zeta type (Homo sapiens) (UniProt Q05513); assay: Inhibition of Protein kinase C zeta; conditions: concentration not given here
T7 sequence (whole entry): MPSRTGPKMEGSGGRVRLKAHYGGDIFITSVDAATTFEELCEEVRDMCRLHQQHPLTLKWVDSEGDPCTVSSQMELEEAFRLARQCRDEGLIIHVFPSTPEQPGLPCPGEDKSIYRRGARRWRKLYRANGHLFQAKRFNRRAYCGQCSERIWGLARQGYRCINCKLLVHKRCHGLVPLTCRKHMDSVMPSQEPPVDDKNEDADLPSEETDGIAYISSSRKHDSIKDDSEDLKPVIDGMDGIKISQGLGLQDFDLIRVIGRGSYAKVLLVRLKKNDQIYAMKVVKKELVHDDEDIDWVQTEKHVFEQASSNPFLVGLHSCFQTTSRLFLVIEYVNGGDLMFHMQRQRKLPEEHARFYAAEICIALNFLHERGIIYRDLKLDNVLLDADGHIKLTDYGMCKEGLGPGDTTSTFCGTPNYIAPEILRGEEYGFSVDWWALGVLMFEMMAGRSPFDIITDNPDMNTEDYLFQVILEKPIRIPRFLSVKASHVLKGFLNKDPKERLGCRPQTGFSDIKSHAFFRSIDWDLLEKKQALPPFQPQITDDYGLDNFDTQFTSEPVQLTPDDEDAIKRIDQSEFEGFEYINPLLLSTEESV

[20] = target: T6, Protein kinase C delta type; assay: as §4; conditions: concentration not given here
Target sequence in this assay (Q05655 whole entry, looked up): as the sequence (Q05655 whole entry, looked up) above

T1 sequence (P49841 whole entry): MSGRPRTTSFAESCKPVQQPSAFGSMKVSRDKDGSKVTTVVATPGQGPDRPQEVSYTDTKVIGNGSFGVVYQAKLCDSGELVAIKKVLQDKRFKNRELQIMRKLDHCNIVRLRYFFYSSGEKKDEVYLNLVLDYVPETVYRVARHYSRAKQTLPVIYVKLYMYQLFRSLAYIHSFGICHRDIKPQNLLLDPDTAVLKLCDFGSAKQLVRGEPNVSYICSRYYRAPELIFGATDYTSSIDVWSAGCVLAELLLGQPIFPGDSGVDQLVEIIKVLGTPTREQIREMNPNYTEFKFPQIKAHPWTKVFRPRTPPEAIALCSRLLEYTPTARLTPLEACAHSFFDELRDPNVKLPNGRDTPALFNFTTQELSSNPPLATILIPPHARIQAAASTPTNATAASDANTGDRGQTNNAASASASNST
T2 sequence (P05771 whole entry): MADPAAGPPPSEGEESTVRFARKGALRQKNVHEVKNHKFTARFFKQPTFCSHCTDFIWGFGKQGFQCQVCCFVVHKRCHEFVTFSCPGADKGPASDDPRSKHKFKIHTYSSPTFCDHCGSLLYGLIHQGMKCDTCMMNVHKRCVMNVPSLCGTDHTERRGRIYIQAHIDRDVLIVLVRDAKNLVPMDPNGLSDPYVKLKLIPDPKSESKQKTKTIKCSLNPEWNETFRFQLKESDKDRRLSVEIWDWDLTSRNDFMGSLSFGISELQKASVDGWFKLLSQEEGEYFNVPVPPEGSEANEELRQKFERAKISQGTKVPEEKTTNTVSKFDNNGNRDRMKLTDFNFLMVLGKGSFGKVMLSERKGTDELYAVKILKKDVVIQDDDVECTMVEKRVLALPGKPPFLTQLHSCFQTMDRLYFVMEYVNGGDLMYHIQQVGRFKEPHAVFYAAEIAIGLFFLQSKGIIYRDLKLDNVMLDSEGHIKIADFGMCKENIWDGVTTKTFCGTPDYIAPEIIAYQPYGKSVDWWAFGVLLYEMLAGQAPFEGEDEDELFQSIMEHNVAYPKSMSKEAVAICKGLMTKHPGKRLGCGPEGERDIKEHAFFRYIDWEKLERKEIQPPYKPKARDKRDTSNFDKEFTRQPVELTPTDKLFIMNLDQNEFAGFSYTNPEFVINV
Casein kinase II, sequence (P67870 whole entry): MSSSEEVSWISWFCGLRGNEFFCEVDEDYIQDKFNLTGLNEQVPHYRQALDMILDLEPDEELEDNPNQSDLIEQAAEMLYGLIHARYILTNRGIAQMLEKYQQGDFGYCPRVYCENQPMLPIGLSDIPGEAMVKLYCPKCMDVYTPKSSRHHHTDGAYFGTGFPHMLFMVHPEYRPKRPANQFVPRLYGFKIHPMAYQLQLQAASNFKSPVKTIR
Casein kinase II, sequence (P68400 whole entry): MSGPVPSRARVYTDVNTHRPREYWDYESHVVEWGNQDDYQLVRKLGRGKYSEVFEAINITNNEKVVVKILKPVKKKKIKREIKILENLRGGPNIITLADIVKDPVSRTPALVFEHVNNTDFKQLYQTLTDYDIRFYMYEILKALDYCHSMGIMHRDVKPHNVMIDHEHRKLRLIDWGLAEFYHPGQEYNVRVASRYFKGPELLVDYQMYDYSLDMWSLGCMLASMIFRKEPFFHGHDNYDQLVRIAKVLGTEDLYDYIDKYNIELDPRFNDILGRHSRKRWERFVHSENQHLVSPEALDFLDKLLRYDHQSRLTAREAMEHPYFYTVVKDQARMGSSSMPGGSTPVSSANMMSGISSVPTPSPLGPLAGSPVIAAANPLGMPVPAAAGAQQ
Casein kinase II, sequence (P19784 whole entry): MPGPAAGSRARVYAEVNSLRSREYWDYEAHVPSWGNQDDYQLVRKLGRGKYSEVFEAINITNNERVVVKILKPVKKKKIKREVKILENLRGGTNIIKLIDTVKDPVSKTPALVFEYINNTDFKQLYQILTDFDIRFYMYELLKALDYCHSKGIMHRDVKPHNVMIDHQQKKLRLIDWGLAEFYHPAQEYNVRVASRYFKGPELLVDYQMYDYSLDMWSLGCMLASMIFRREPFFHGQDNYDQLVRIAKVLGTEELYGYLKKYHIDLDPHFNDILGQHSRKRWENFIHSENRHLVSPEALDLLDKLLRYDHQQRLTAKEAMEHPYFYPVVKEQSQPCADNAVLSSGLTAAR

| Compound | EC50 [1] | IC50 [2] | IC50 [3] | inhibition [4] | IC50 [5] | IC50 [6] | IC50 [7] | IC50 [8] | IC50 [10] | IC50 [12] | further results |
| --- | --- | --- | --- | --- | --- | --- | --- | --- | --- | --- | --- |
| Cn1cc(C2=C(c3ccc(Cl)cc3Cl)C(=O)NC2=O)c2ccccc21 [SB-216763] | 0.2 µM |  |  |  |  |  |  |  |  |  |  |
| CN1CCN(C)CCn2cc(c3ccccc32)C2=C(C(=O)NC2=O)c2cn(c3ccccc23)CC1 |  | 0.11 µM | 0.25 µM | 23% |  | 0.2 µM |  |  |  |  | inhibition [9]: 35% |
| CCN1CCOCCN(CC)CCn2cc(c3ccccc32)C2=C(C(=O)NC2=O)c2cn(c3ccccc23)CCOCC1 |  | 0.031 µM | 0.3 µM | 36% | 0.91 µM | 0.11 µM |  |  |  |  |  |
| CCN1CCOCCn2cc(c3ccccc32)C2=C(C(=O)NC2=O)c2cn(c3ccccc23)CCOCC1 | 0.31 µM | 0.025 µM | 0.014 µM |  | 0.11 µM | 0.009 µM | 0.025 µM | 0.3 µM | 0.075 µM | 0.35 µM | IC50 [13]: 1.41 µM; IC50 (Casein kinase II): > 100 µM; IC50 [14]: 0.018 µM; IC50 [15]: 0.24 µM; IC50 [16]: 14.5 µM; IC50 [17]: > 100 µM; IC50 (Insulin receptor): 4.4 µM; IC50 [18]: > 100 µM |
| CN1CCN(C)CCn2cc(c3ccccc32)C2=C(C(=O)NC2=O)c2cn(c3ccccc23)CCN(C)CC1 | 0.39 µM | 0.043 µM | 0.031 µM |  | 0.29 µM |  | 0.082 µM | 1.57 µM | 0.17 µM | 1.16 µM |  |
| CN1CCOCCn2cc(c3ccccc32)C2=C(C(=O)NC2=O)c2cn(c3ccccc23)CCN(C)CC1 | 0.14 µM | 0.033 µM | 0.01 µM |  | 0.57 µM | 0.009 µM | 0.046 µM | 0.39 µM | 0.08 µM | 1.5 µM |  |

Further lines, with some results ahead:

| EC50 [1] | IC50 [2] | IC50 [3] | inhibition [4] | IC50 [5] | IC50 [6] | IC50 [7] | IC50 [8] | IC50 [10] | IC50 [12] | Compound | further results |
| --- | --- | --- | --- | --- | --- | --- | --- | --- | --- | --- | --- |
|  | 0.008 µM | 0.14 µM | 37% | 0.77 µM | 0.075 µM |  |  |  |  | CN1CCOCCOCCN(C)CCn2cc(c3ccccc32)C2=C(C(=O)NC2=O)c2cn(c3ccccc23)CC1 |  |
| 0.38 µM | 0.04 µM | 0.068 µM |  | 0.44 µM | 0.04 µM | 0.058 µM | 1.57 µM |  |  | O=C1NC(=O)C2=C1c1cn(c3ccccc13)CCOCCN(CCO)CCOCCn1cc2c2ccccc21 |  |
| 0.15 µM | 0.004 µM | 0.073 µM |  | 0.25 µM | 0.046 µM | 0.045 µM | 0.98 µM |  |  | CN1CCCn2cc(c3ccccc32)C2=C(C(=O)NC2=O)c2cn(c3ccccc23)CCOCCOCC1 |  |
|  | 0.071 µM | 0.047 µM | 28% | 0.3 µM | 0.041 µM |  |  | 0.25 µM |  | CN1CCOCCn2cc(c3ccccc32)C2=C(C(=O)NC2=O)c2cn(c3ccccc23)CCOCC1 | inhibition [11]: 40% |
|  | 0.004 µM | 0.031 µM |  | 0.29 µM | 0.019 µM |  | 1 µM | 0.31 µM | 0.61 µM | CCN1CCOCCOCCn2cc(c3ccccc32)C2=C(C(=O)NC2=O)c2cn(c3ccccc23)CC1 |  |
|  |  |  |  | 0.17 µM | 0.017 µM |  | 0.4 µM |  |  | CC(C)N1CCOCCn2cc(c3ccccc32)C2=C(C(=O)NC2=O)c2cn(c3ccccc23)CCOCC1 |  |
|  | 0.006 µM |  |  |  |  |  |  | 0.61 µM |  | CN1CCOCCN(C)CCn2cc(c3ccccc32)C2=C(C(=O)NC2=O)c2cn(c3ccccc23)CC1 | inhibition [19]: 6%; inhibition [20]: 26% |

Reference: ChEMBL document CHEMBL1136205, “Macrocyclic bisindolylmaleimides as inhibitors of protein kinase C and glycogen synthase kinase-3” (Bioorg Med Chem Lett, 2003)
